According to ChEMBL document CHEMBL3124867, “Hepatitis C replication inhibitors that target the viral NS4B protein” (J Med Chem, 2014):
In brackets after ≈: the same amount, converted by molar mass.

Columns and labels:
[1] = Displacement of [3H]-3-(1-(3-chloro-6-isopropyl-8-(trifluoromethyl)imidazo[1,2-a]pyridine-2-carbonyl)piperidin-4-yl)oxazolidin-2-one from HCV genotype 1b C-terminal His-tagged NS4B (1 to 261 aa) expressed in baculovirus infected SF9 cells after overnight incubation; set-up: species or system Hepatitis C virus subtype 1b
[2] = tested on: Hepatitis C virus; assay: Antiviral activity against Hepatitis C virus genotype 1b expressing NS4B V105M mutant infected in human HuH7 cells after 48 hrs by luciferase reporter gene assay; type: functional, organism-based, Hepacivirus hominis; settings: Huh-7, 48 h
[3] = Lipophilicity, log D of the compound by chromatographic analysis; type: physicochemical
In short: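 Lipophilicity was measured chromatographically and reported as ChromLogD; ≥6 replicates.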

[4] = tested on: Hepatocyte; assay: Drug metabolism in human hepatocytes assessed as oxidation of the terminal bicyclohexane substituent at 10 uM by LC/MS/MS analysis; type: ADME, cell-based
[5] = tested on: Hepatitis C virus; assay: Antiviral activity against Hepatitis C virus genotype 1b expressing NS4B H94N mutant infected in human HuH7 cells after 48 hrs by luciferase reporter gene assay; type: functional, organism-based, Hepacivirus hominis; settings: Huh-7, 48 h
[6] = tested on: Hepatitis C virus; assay: Antiviral activity against Hepatitis C virus genotype 1a infected in human HuH7 cells after 48 hrs by luciferase reporter gene assay; type: functional, organism-based, Hepacivirus hominis; settings: subtype 1a, Huh-7, 48 h
[7] = tested on: Hepatocyte; assay: Drug metabolism in rat hepatocytes assessed as oxidation of the terminal bicyclohexane substituent at 10 uM by LC/MS/MS analysis; type: ADME, cell-based
[8] = Clearance in CD rat at 1 mg/kg, iv by LC/MS/MS analysis; type: ADME, organism-based; set-up: dose 1 mg/kg, route intravenous; settings: in vivo
In short: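 Intravenous dose of 1 mg/kg in DMSO/20% HP-β-CD (10:90) (n = 4). Clearance, Vdss and t1/2 were derived from the plasma concentration–time profiles.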

[9] = tested on: Hepatitis C virus; assay: Antiviral activity against Hepatitis C virus genotype 1b infected in human HuH7 cells after 48 hrs by luciferase reporter gene assay; type: functional, organism-based, Hepacivirus hominis; settings: Huh-7, 48 h
[10] = tested on: Huh-7; assay: Cytotoxicity against human HuH7 cells at 50 uM after 2 days by Cell Titer Glo assay; type: cell-based; settings: huh-7, 48 h
In short: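 Huh7 cells were exposed to compound at 50 μM for 2 days and scored for cellular toxicity.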

[11] = tested on: Hepatitis C virus; assay: Antiviral activity against Hepatitis C virus genotype 1a; type: functional, Hepacivirus hominis; settings: subtype 1a
[12] = species: Rattus norvegicus; assay: Cardiovascular toxicity in rat after 7 days; type: organism-based; settings: in vivo, 168 h
[13] = Plasma protein binding in CD rat at 5 uM after 4 hrs by rapid equilibrium dialysis method; type: ADME, cell-free; settings: read-out: PPB (converted)
[14] = Plasma protein binding in human at 5 uM after 4 hrs by rapid equilibrium dialysis method; type: ADME, cell-free; settings: read-out: PPB (converted)
[15] = Plasma protein binding in beagle dog at 5 uM after 4 hrs by rapid equilibrium dialysis method; type: ADME, cell-free, Canis lupus familiaris; settings: read-out: PPB (converted)
[16] = Aqueous solubility in fasted state simulated intestinal fluid at pH 6.5 by LC/UV analysis; type: physicochemical
[17] = Plasma protein binding in cynomolgus monkey at 5 uM after 4 hrs by rapid equilibrium dialysis method; type: ADME, cell-free, Macaca fascicularis; settings: read-out: PPB (converted)
[18] = AUC (0 to 24 hrs) in CD rat at 300 mg/kg, po by LC/MS/MS analysis; type: ADME, organism-based; set-up: time < 24 hr, dose 300 mg/kg, route oral; settings: plasma
In short: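 CD rats were given a single oral dose of 300 mg/kg of parent suspension or of prodrug. Plasma was assayed for the parent drug and for uncleaved prodrug.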

Row | SMILES | IC50 [1] [nM] | EC50 [2] [nM] | chromatographic logD [3] | Stability [4] | EC50 [5] [nM] | EC50 [6] [nM] | Stability [7] | clearance [8] [mL/min/kg] | EC50 [9] [nM] | Activity [10] | EC90 [11] [nM] | Activity [12] | fraction unbound at 4 h, 5 µM [13] | fraction unbound at 4 h, 5 µM [14] | fraction unbound at 4 h, 5 µM [15] | solubility [16] [µg/mL] | fraction unbound at 4 h, 5 µM [17] | AUC(0-t) at 24 h [18] [ng·h/mL]
1 | O=C(c1nn2c(C(F)(F)F)cc(C3CC3)cc2c1Cl)N1CCN([C@@H]2C[C@H]3C[C@H]3C2)C(=O)C1 | 4 | 2 | 6.4 | Unstable | 0.7 | 0.1 | Unstable | 70 | 0.06 |  |  |  |  |  |  |  |  | 
2 | O=C(c1nc2c(C(F)(F)F)cc(C3CC3)cn2c1Cl)N1CCN([C@H]2CC[C@H](O)CC2)C(=O)C1 | 53 | 730 | 3.5 |  |  | 1 |  |  | 7 | Non-toxic | 29 | Toxic | 0.2 | 0.17 | 0.34 | 11 (≈ 22.7 µM) | 0.23 | 11300
